In ChEMBL document CHEMBL4699498 (J Med Chem, 2020) one finds IC50 and Activity data, which are given here for 27 compounds.

pIC50: −log10 of the molar value. The source made the active and inactive calls. The rule behind the calls is not given here. Some results are limits rather than exact numbers.

The subject of one assay is CAPAN-1. Briefly: Antiproliferative activity against human CAPAN-1 cells assessed as cell growth inhibition incubated for 13 days by CCK-8 assay. The settings on record: CAPAN-1, 312 h. The format is functional, cell-based. The procedure, abridged: (§1)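 Cells were sub-cultured at least twice and seeded for 24 h before dosing. Compounds came from 10 mM DMSO stocks, given as 10 points of 3-fold serial dilution starting at 10-20 μM. Incubation was about 7 days (Capan-1 13 days) at 37 °C, 5% CO2. Read-out was CCK-8 absorbance at 450 nm, as % growth versus DMSO wells (duplicate wells). IC50 was fitted by nonlinear regression; three independent experiments.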

The test system of a further assay is MDA-MB-436. Briefly: Antiproliferative activity against human MDA-MB-436 cells assessed as cell growth inhibition incubated for 7 days by CCK-8 assay. The format is functional, cell-based. The settings on record: MDA-MB-436, 168 h. The procedure, abridged: as §1
For assay [1], the target named is von Hippel-Lindau disease tumor suppressor/Poly [ADP-ribose] polymerase 1 (Homo sapiens) (UniProt P09874+P40337). Put plainly: Protac activity at VHL/PARP1 in human MDA-MB-436 cells assessed as reduction in PARP1 protein level at 1 uM incubated for 24 hrs by western blot analysis. It is filed as cell-based.
von Hippel-Lindau disease tumor suppressor/Poly [ADP-ribose] polymerase 1 (Homo sapiens), sequence (P09874 whole entry, looked up): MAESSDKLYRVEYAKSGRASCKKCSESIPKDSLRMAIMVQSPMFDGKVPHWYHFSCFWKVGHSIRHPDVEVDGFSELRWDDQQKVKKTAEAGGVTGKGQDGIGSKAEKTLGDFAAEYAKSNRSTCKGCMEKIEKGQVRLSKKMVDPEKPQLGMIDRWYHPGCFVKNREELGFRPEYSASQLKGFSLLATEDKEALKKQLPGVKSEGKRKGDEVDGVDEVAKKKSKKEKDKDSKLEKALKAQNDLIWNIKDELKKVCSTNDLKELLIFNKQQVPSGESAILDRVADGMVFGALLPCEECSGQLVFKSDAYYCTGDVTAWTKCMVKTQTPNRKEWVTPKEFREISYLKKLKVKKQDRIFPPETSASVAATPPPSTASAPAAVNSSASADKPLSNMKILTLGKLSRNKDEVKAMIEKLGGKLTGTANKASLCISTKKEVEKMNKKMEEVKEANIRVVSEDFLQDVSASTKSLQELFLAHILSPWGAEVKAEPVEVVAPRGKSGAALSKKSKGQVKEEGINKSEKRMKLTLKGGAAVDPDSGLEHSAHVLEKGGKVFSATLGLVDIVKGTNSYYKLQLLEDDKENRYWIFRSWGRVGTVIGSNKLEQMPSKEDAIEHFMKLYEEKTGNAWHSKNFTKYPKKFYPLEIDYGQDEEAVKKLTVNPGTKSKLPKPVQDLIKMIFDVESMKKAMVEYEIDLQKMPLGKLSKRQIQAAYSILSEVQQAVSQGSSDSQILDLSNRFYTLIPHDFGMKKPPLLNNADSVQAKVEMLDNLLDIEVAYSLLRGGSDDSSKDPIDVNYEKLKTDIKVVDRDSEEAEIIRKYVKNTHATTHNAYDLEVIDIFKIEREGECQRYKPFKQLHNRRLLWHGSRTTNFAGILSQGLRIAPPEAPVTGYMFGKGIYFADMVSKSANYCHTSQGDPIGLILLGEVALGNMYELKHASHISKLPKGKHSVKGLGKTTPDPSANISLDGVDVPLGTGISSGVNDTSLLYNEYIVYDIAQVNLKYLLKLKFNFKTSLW
von Hippel-Lindau disease tumor suppressor/Poly [ADP-ribose] polymerase 1 (Homo sapiens), sequence (P40337 whole entry, looked up): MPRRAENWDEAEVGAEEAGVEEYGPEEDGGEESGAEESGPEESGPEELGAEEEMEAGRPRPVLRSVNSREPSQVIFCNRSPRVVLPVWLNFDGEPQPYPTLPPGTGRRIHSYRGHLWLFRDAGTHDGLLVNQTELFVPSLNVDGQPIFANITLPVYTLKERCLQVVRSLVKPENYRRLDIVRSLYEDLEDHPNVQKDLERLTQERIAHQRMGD
Assay [2] concerns the target T1, Protein cereblon/Poly [ADP-ribose] polymerase 1 (Homo sapiens, UniProt P09874+Q96SW2). Put plainly: Protac activity at CRBN/PARP1 in human MDA-MB-436 cells assessed as induction of PARP1 degradation at 100 nM incubated for 24 hrs by Western blot analysis relative to control. The format is cell-based. The procedure, abridged: (§2)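 MDA-MB-436 cells (RPMI-1640, 10% FBS) seeded 24 h, then exposed to compound at 1, 10, 100 and 1000 nM for 24 h. Lysates in RIPA with protease inhibitors, 20-30 µg protein by SDS-PAGE, PARP1 immunoblot with β-tubulin loading control; PARP1/β-tubulin ratio normalized to DMSO control set at 100.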

Assay [3] has as its target T1, Protein cereblon/Poly [ADP-ribose] polymerase 1. Briefly: Protac activity at CRBN/PARP1 in human MDA-MB-436 cells assessed as induction of PARP1 degradation at 10 nM incubated for 24 hrs by Western blot analysis relative to control. It is filed as cell-based. An outline of the steps:
as §2

The target is the same in assay [4]. Briefly: Protac activity at CRBN/PARP1 in human MDA-MB-436 cells assessed as induction of PARP1 degradation at 1 uM incubated for 24 hrs by Western blot analysis relative to control. It is filed as cell-based. The procedure, abridged: as §2
In assay [5] the target is Poly [ADP-ribose] polymerase 1 (Homo sapiens, UniProt P09874). Briefly: Inhibition of recombinant human C-terminal His-tagged PARP1 expressed in Sf9 insect cells preincubated for 20 mins in presence of activated DNA followed by […] addition and further incubated for 2 hrs by chemiluminescence assay.
Poly [ADP-ribose] polymerase 1, sequence (P09874 whole entry): as the sequence (P09874 whole entry, looked up) above
Assay [6] has as its target T1, Protein cereblon/Poly [ADP-ribose] polymerase 1. Briefly: Protac activity at CRBN/PARP1 in human MDA-MB-436 cells assessed as induction of PARP1 degradation at 1 to 1000 nM incubated for 24 hrs by Western blot analysis. It is filed as cell-based. The settings on record: dose nM 1-1000, time 24.0 hrs. An outline of the steps:
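PARP1 immunoblot of MDA-MB-436 lysates after 24 h exposure at 1, 10, 100 and 1000 nM; RIPA lysis, 20-30 µg protein per lane, β-tubulin as loading control, band density normalized to DMSO control.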

The target is the same in assay [7]. Put plainly: Protac activity at CRBN/PARP1 in human Capan1 cells assessed as induction of PARP1 degradation at 1 to 1000 nM incubated for 24 hrs by Western blot analysis. The format is cell-based. The settings on record: CAPAN-1, dose nM 1-1000, time 24.0 hrs. An outline of the steps: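 Capan-1 cells were treated 24 h (1-1000 nM, or a wider dose range for DC50). Lysis was in RIPA buffer with protease inhibitors, and 20-30 μg protein was blotted. PARP1 was normalized to β-tubulin and to DMSO control, quantified by densitometry. DC50 came from two independent experiments.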

Assay [8] shares this target. Briefly: Protac activity at CRBN/PARP1 in human SW620 cells assessed as reduction in PARP1 protein level at 0.01 to 10 uM incubated for 12 hrs by western blot analysis. The settings on record: SW-620, dose microM 0.01-10, time 12.0 hrs. The format is cell-based. An outline of the steps:
(§3)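 MDA-MB-436 or SW620 cells dosed at 1, 10, 100, 1000 nM and 10 µM for 12 h; PARP1 assessed by western blot of RIPA lysates (20-30 µg protein), β-tubulin as loading control.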

Assay [9] shares this target. Briefly: Protac activity at CRBN/PARP1 in human MDA-MB-436 cells assessed as reduction in PARP1 protein level at 0.01 to 10 uM incubated for 12 hrs by western blot analysis. It is filed as cell-based. The settings on record: dose microM 0.01-10, time 12.0 hrs. An outline of the steps:
as §3

T1 sequence (P09874 2-1014 limits assumed): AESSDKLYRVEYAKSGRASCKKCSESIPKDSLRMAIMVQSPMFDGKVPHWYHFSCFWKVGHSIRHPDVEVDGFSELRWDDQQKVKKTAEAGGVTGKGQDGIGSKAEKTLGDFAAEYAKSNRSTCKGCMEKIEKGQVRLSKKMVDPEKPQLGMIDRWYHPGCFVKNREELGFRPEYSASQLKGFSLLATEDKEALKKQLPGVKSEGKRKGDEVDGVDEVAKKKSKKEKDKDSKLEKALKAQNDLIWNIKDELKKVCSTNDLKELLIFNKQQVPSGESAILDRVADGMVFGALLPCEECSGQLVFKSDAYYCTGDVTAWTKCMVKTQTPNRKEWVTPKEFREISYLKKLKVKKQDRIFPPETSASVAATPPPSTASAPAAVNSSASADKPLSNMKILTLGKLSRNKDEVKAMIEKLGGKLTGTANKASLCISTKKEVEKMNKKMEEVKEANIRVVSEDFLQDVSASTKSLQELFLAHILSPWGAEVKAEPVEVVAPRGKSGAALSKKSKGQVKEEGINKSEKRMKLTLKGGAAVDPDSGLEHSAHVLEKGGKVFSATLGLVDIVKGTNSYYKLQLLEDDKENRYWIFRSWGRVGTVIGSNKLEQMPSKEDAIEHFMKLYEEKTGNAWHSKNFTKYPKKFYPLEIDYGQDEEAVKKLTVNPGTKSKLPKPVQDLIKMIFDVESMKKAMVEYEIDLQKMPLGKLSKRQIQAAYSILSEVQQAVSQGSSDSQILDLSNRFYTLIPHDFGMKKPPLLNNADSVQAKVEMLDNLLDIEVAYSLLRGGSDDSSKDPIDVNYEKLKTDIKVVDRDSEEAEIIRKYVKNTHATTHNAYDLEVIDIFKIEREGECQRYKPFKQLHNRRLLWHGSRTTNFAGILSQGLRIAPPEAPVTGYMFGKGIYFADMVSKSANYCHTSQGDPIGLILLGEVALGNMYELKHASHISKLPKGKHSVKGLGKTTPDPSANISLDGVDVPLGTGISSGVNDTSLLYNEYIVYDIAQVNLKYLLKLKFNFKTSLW
T1 sequence (Q96SW2 whole entry partner): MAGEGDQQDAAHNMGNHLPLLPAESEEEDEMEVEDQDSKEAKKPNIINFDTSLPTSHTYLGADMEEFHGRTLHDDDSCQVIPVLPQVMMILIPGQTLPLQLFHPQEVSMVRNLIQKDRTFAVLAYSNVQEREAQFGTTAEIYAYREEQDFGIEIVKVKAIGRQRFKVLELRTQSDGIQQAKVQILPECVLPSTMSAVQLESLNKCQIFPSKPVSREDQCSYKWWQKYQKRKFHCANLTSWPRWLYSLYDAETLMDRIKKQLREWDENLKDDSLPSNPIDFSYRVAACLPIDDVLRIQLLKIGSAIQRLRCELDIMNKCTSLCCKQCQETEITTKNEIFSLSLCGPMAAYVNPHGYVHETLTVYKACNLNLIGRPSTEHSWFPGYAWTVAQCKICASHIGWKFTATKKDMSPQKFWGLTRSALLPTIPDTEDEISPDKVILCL

Take `O=C(CCCCCCCCCCC(=O)N1CCN(C(=O)c2cc(Cc3n[nH]c(=O)c4ccccc34)ccc2F)CC1)NCCOCCNc1cccc2c1C(=O)N(C1CCC(=O)NC1=O)C2=O` (centres undefined): the pIC50 in the assay on CAPAN-1 was 6.92; with MDA-MB-436, 7.33.
As for `O=C(COc1cccc2c1C(=O)N(C1CCC(=O)NC1=O)C2=O)NCCCCCC(=O)N1CCN(C(=O)c2cc(Cc3n[nH]c(=O)c4ccccc34)ccc2F)CC1` (centres undefined), the pIC50 in the assay on CAPAN-1 was less than 5.00; with MDA-MB-436 it was 5.03.
Take `O=C(CCCCCCCCCCC(=O)N1CCN(C(=O)c2cc(Cc3n[nH]c(=O)c4ccccc34)ccc2F)CC1)NCCCCCCNc1cccc2c1C(=O)N(C1CCC(=O)NC1=O)C2=O` (centres undefined): the figures for the pIC50 in the assay on CAPAN-1 and in the assay on MDA-MB-436 were 6.96 and 7.38, respectively.
On to `O=C(CCCCCNC(=O)COc1cccc2c1C(=O)N(C1CCC(=O)NC1=O)C2=O)NCCCC(=O)N1CCN(C(=O)c2cc(Cc3n[nH]c(=O)c4ccccc34)ccc2F)CC1` (centres undefined), for which the negative logarithm of the IC50 (pIC50) with CAPAN-1 is 5.06; in the assay with MDA-MB-436, 5.72.
On to `O=C(CCCCCNC(=O)CNc1cccc2c1C(=O)N(C1CCC(=O)NC1=O)C2=O)NCCCCCC(=O)N1CCN(C(=O)c2cc(Cc3n[nH]c(=O)c4ccccc34)ccc2F)CC1` (centres undefined), for which the negative logarithm of the IC50 (pIC50) in the assay on CAPAN-1 is 5.66; with MDA-MB-436, 5.77.
As to `Cc1ncsc1-c1ccc(CNC(=O)[C@@H]2C[C@@H](O)CN2C(=O)[C@@H](NC(=O)CNC(=O)CCCCCCCCCCC(=O)N2CCN(C(=O)c3cc(Cc4n[nH]c(=O)c5ccccc45)ccc3F)CC2)C(C)(C)C)cc1`, the pIC50 was 5.80 in the assay on CAPAN-1 and 5.92 in the assay with MDA-MB-436. Further, in assay [1], the outcome was inactive.
Take `O=C(CCCNC(=O)COc1cccc2c1C(=O)N(C1CCC(=O)NC1=O)C2=O)NCCCC(=O)N1CCN(C(=O)c2cc(Cc3n[nH]c(=O)c4ccccc34)ccc2F)CC1` (centres undefined): the pIC50 in the assay on CAPAN-1 was less than 5.00; in the assay on MDA-MB-436, 5.28.
On the same counts, the results for `O=C(CCCCCCCCCCC(=O)N1CCN(C(=O)c2cc(Cc3n[nH]c(=O)c4ccccc34)ccc2F)CC1)NCCCOCCOCCOCCCNc1cccc2c1C(=O)N(C1CCC(=O)NC1=O)C2=O` (centres undefined) are 6.81 and 7.19.
Take `O=C(CCCCCCCCCCCC(=O)N1CCN(C(=O)c2cc(Cc3n[nH]c(=O)c4ccccc34)ccc2F)CC1)NCCNc1cccc2c1C(=O)N(C1CCC(=O)NC1=O)C2=O` (centres undefined): the pIC50 was 7.06 in the assay on CAPAN-1 and 7.68 in the assay with MDA-MB-436.
The corresponding values for `O=C(COc1cccc2c1C(=O)N(C1CCC(=O)NC1=O)C2=O)NCCCC(=O)N1CCN(C(=O)c2cc(Cc3n[nH]c(=O)c4ccccc34)ccc2F)CC1` (centres undefined) are less than 5.00 and less than 5.00.
As to `O=C(CCCCCCCCCCC(=O)N1CCN(C(=O)c2cc(Cc3n[nH]c(=O)c4ccccc34)ccc2F)CC1)NCCCCNc1cccc2c1C(=O)N(C1CCC(=O)NC1=O)C2=O` (centres undefined), the results for the Activity in [2], in assay [3] and in assay [4] were 90.5%, 70% and 45%, respectively. For the same compound, the figures for the pIC50 with CAPAN-1 and in the assay on MDA-MB-436 were 6.88 and 7.41, respectively.
Take `CN1C(=O)CCC(N2C(=O)c3cccc(NCCNC(=O)CCCCCCCCCCC(=O)N4CCN(C(=O)c5cc(Cc6n[nH]c(=O)c7ccccc67)ccc5F)CC4)c3C2=O)C1=O` (centres undefined): the negative-log IC50 (pIC50) in assay [5] is 8.58. The result in [6] and in assay [7] was inactive.
`O=C(CCCCCCCCCCCCC(=O)N1CCN(C(=O)c2cc(Cc3n[nH]c(=O)c4ccccc34)ccc2F)CC1)NCCNc1cccc2c1C(=O)N(C1CCC(=O)NC1=O)C2=O` (centres undefined): the negative-log IC50 (pIC50) was 6.93 in the assay on CAPAN-1 and 7.60 in the assay with MDA-MB-436.
With `O=C(CCCCCCCCCCC(=O)N1CCN(C(=O)c2cc(Cc3n[nH]c(=O)c4ccccc34)ccc2F)CC1)NCCOCCOCCNc1cccc2c1C(=O)N(C1CCC(=O)NC1=O)C2=O` (centres undefined), the pIC50 is 6.87 in the assay with CAPAN-1 and 7.19 in the assay with MDA-MB-436.
For `O=C(CCCNC(=O)COc1cccc2c1C(=O)N(C1CCC(=O)NC1=O)C2=O)NCCCCCC(=O)N1CCN(C(=O)c2cc(Cc3n[nH]c(=O)c4ccccc34)ccc2F)CC1` (centres undefined), the pIC50 in the assay on CAPAN-1 was 5.51; in the assay on MDA-MB-436, 5.92.
As to `O=C(CCCCCCCCCCC(=O)N1CCN(C(=O)c2cc(Cc3n[nH]c(=O)c4ccccc34)ccc2F)CC1)NCCNc1cccc2c1CN(C1CCC(=O)NC1=O)C2=O` (centres undefined), the pIC50 with CAPAN-1 was 6.71; with MDA-MB-436 it was 7.04.
`CN(CCOCCOCCOCCOCCOCCOCCNc1cccc2c1C(=O)N(C1CCC(=O)NC1=O)C2=O)Cc1ccc(-c2[nH]c3cc(F)cc4c3c2CCNC4=O)cc1` (centres undefined): the outcome in assay [8] and in assay [9] was Active. For the same compound, the pIC50 in the assay on CAPAN-1 was 6.02; with MDA-MB-436, 6.15.
With `Cc1ncsc1-c1ccc(CNC(=O)[C@@H]2C[C@@H](O)CN2C(=O)[C@@H](NC(=O)CCCCCNC(=O)CCCCCCCCCCC(=O)N2CCN(C(=O)c3cc(Cc4n[nH]c(=O)c5ccccc45)ccc3F)CC2)C(C)(C)C)cc1`, the pIC50 is 6.77 in the assay with CAPAN-1 and 6.92 with MDA-MB-436. Moreover, the result in assay [1] was inactive.
Regarding `O=C(CCCCCCC(=O)N1CCN(C(=O)c2cc(Cc3n[nH]c(=O)c4ccccc34)ccc2F)CC1)NCCNc1cccc2c1C(=O)N(C1CCC(=O)NC1=O)C2=O` (centres undefined), the pIC50 with CAPAN-1 is 5.39; in the assay with MDA-MB-436, 6.08.
As for `O=C(CCCCCNC(=O)COc1cccc2c1C(=O)N(C1CCC(=O)NC1=O)C2=O)NCCCCCC(=O)N1CCN(C(=O)c2cc(Cc3n[nH]c(=O)c4ccccc34)ccc2F)CC1` (centres undefined), the pIC50 was 5.82 in the assay on CAPAN-1 and 6.02 in the assay on MDA-MB-436.
On to `O=C(CCCCCCCCCCC(=O)N1CCN(C(=O)c2cc(Cc3n[nH]c(=O)c4ccccc34)ccc2F)CC1)NCCNc1ccc2c(c1)C(=O)N(C1CCC(=O)NC1=O)C2=O` (centres undefined), for which the pIC50 in the assay on CAPAN-1 is 6.80; in the assay with MDA-MB-436, 7.46.
Take `Cc1ncsc1-c1ccc(CNC(=O)[C@@H]2C[C@@H](O)CN2C(=O)[C@@H](NC(=O)CCCCCCCCCCC(=O)N2CCN(C(=O)c3cc(Cc4n[nH]c(=O)c5ccccc45)ccc3F)CC2)C(C)(C)C)cc1`: the negative logarithm of the IC50 (pIC50) in the assay with CAPAN-1 was 7.06; in the assay with MDA-MB-436, 7.27. The result in assay [1] was inactive.
For `O=C(CCCNC(=O)CNc1cccc2c1C(=O)N(C1CCC(=O)NC1=O)C2=O)NCCCCCC(=O)N1CCN(C(=O)c2cc(Cc3n[nH]c(=O)c4ccccc34)ccc2F)CC1` (centres undefined), the results for the pIC50 with CAPAN-1 and with MDA-MB-436 were 5.15 and 5.66, respectively.
`O=C(CCCCC(=O)N1CCN(C(=O)c2cc(Cc3n[nH]c(=O)c4ccccc34)ccc2F)CC1)NCCNc1cccc2c1C(=O)N(C1CCC(=O)NC1=O)C2=O` (centres undefined): the pIC50 in the assay with CAPAN-1 and in the assay with MDA-MB-436 was less than 5.00 each time.
Turning to `Cc1ncsc1-c1ccc(CNC(=O)[C@@H]2C[C@@H](O)CN2C(=O)[C@@H](NC(=O)CCCNC(=O)CCCCCCCCCCC(=O)N2CCN(C(=O)c3cc(Cc4n[nH]c(=O)c5ccccc45)ccc3F)CC2)C(C)(C)C)cc1`, the pIC50 is 6.06 in the assay with CAPAN-1 and 6.17 in the assay on MDA-MB-436. Moreover, the result in assay [1] was inactive.
Regarding `O=C(CCCCCCCCC(=O)N1CCN(C(=O)c2cc(Cc3n[nH]c(=O)c4ccccc34)ccc2F)CC1)NCCNc1cccc2c1C(=O)N(C1CCC(=O)NC1=O)C2=O` (centres undefined), the pIC50 in the assay on CAPAN-1 is 6.31; in the assay on MDA-MB-436, 6.91.
On the same counts, the results for `O=C(CCCCCCCCCC(=O)N1CCN(C(=O)c2cc(Cc3n[nH]c(=O)c4ccccc34)ccc2F)CC1)NCCNc1cccc2c1C(=O)N(C1CCC(=O)NC1=O)C2=O` (centres undefined) are 6.58 and 7.54.
